Test results as given in ChEMBL document CHEMBL1130334, “Effect of plasma protein binding on in vivo activity and brain penetration of glycine/NMDA receptor antagonists” (J Med Chem, 1997).

Tests used:
[1] = Partition coefficient (logP); type: physicochemical; settings: octanol/water
Outline: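 Octanol/pH 7.4 buffer partition; values were either measured or calculated from tables of π values.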

[2] = protein binding index(PBI) is the ratio of binding affinities for the displacement of [3H]- glycine from rat cortical membranes in the presence and absence of 0.2% human serum albumin; type: cell membranes; settings: Membrane
Outline: (§1)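 [³H]glycine displacement from rat cortical membranes, with and without 0.2% (w/v) human serum albumin. Separation by centrifugation. Index = IC50 with albumin / IC50 without albumin.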

[3] = test system: Mus musculus; assay: Anti convulsant activity of compound was measured by its ability to protect against audiogenic seizure in DBA/2 mice when dosed intraperitoneally 30 min prior to seizure induction.; type: functional; settings: ip
Outline: (§2)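 DBA/2 mice, compound dosed intraperitoneally 30 min before induction of audiogenic seizures. Reported as ED50 (mg/kg and μmol/kg) or as number protected/number tested at a single dose. For some compounds the test was run 10 min after dosing.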

[4] = target: Albumin (Homo sapiens, UniProt P02768); assay: Human serum albumin index was measured by retention time on an HPLC column containing human albumin
Albumin, sequence (P02768 whole entry): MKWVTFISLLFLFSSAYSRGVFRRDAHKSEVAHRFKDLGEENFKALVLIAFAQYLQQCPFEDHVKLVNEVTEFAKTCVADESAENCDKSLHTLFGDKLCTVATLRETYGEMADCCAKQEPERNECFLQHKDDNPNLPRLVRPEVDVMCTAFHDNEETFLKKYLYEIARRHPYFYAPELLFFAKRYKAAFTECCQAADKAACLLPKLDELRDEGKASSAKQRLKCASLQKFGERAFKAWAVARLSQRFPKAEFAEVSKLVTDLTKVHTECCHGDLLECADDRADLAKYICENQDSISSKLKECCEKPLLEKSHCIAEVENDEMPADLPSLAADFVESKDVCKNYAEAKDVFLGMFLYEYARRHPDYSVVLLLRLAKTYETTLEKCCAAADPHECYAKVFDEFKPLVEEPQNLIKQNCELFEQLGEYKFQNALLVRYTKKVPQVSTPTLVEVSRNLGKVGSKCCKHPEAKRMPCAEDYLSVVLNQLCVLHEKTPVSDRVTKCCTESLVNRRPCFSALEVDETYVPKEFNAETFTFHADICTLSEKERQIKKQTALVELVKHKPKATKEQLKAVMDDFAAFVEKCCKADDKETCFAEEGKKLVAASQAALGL
Outline: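 HPLC on a column containing human serum albumin. Retention volume of each compound is divided by that of a reference standard and normalized so the standard equals 100.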

[5] = target: Glutamate NMDA receptor (Rattus norvegicus) (UniProt P35439+Q00959+Q00960+Q00961+Q62645+Q8VHN2+Q9R1M7); assay: Protein binding index(PBI) reflects the relative displacement of [3H]glycine from rat cortical membranes in the presence and absence of 0.2% human serum albumin; type: cell membranes; settings: Membrane; outline: as §1
[6] = test system: Mus musculus; assay: Anticonvulsant activity measured by its ability to protect against audiogenic seizure in DBA/2 mice when dosed intraperitoneally 30 min prior to seizure induction.; type: functional; settings: ip; outline: as §2
[7] = test system: Mus musculus; assay: Ability of intravenously administered compound to prevent seizures, induced by NMDLA (500 mg/kg sc) in mice; type: functional
Outline: (§3)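 Swiss Webster mice; seizures induced by N-methyl-D,L-aspartate 500 mg/kg sc. Test compound given iv 15 min before NMDLA. Where warfarin is used, it is given iv 15 min before the test compound.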

[8] = test system: Mus musculus; assay: Ability of intravenously administered compound to prevent seizures, induced by NMDLA (500 mg/kg sc) in mice, in the presence of 100 mg/kg of warfarin; type: functional; settings: route intravenous; outline: as §3
[9] = test system: Mus musculus; assay: Ability of intravenously administered compound to prevent seizures, induced by NMDLA (500 mg/kg sc) in mice, in the presence of 60 mg/kg of warfarin; type: functional; settings: route intravenous; outline: as §3
[10] = species: Rattus norvegicus; assay: Clearance into cortex from rat plasma or PBS; type: ADME, organism-based; settings: in vivo
Outline: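 Rat in situ brain perfusion (Takasato method, Gratton modifications). Compound is dissolved in phosphate-buffered saline and perfused 10 s, or dissolved in rat plasma and perfused 60 s. Drug in cortex is measured and clearance from the perfusate into cortex is calculated (mL s⁻¹ g⁻¹ × 10⁴). Mean with SEM, n = 4.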

logP [1] | PBI [2] | HSAI [4] | PBI [5] | Cortex_Clearance [10] | SMILES | ED50 [3] [mg/kg] | ED50 [6] [mg/kg] | ED50 [7] [mg/kg] | ED50 [8] [mg/kg] | ED50 [9] [mg/kg]
1.6 | 37 | 10 |  |  | O=c1[nH]c2cc(Cl)ccc2c(O)c1-c1ccccc1 | 4.5 |  |  |  | 
2.9 |  | 100 | 94 | 0 ml s-1 (10e4*g)-1 | O=c1[nH]c2cc(Cl)ccc2c(O)c1-c1cccc(Oc2ccccc2)c1 |  | 0.88 | 3.6 | 0.64 | 1.9
